Reference: the array DNA melting data of Ke et al. (doi:10.1101/2024.01.08.574731)

What was measured:
[1] = folding enthalpy; higher = less favourable; fluorescence melt of hairpins on a sequencing array, two-state fit; settings: sodium 0.088 M
Summary of the method: (§1)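 Bootstrapped two-state fits yielded melting temperature and folding enthalpy for library hairpins. Cy3 fluorescence, with annealed Cy3 and quencher oligos, was imaged on a sequenced MiSeq flow cell in 50 mM Na-HEPES pH 8.0, 25 mM NaCl in 2.5 °C steps up to 60 °C, and normalised to pre-quench Cy3 and to control constructs. Four replicates were combined by inverse variance, and fitted temperatures were raised by 9.35 °C to match UV melts.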

[2] = melting temperature; fluorescence melt of hairpins on a sequencing array, two-state fit, raised by 9.35 °C to match UV melts; settings: sodium 0.088 M
Summary of the method: as §1

GAAGCCGGAAACGGCCTC ((.((((....)))).))
folding enthalpy [1]: -10 kcal/mol | Tm [2]: 39.2 °C

GGGACACGAAAGTGCCCC (((.(((....))).)))
folding enthalpy [1]: -37.8 kcal/mol | Tm [2]: 63.1 °C

GATCATCAGATGATC ((((((...))))))
folding enthalpy [1]: -35.1 kcal/mol | Tm [2]: 44.5 °C

GCCGGAGGAAACTCCAGC ((.((((....)))).))
folding enthalpy [1]: -23.8 kcal/mol | Tm [2]: 40.9 °C

GATCACGTAGGTGATC ((((((....))))))
folding enthalpy [1]: -39 kcal/mol | Tm [2]: 63.9 °C

GATCCATAAGTGGATC ((((((....))))))
folding enthalpy [1]: -39.2 kcal/mol | Tm [2]: 51.9 °C

GCCCAGAAATGGGC (((((....)))))
folding enthalpy [1]: -33.9 kcal/mol | Tm [2]: 63.1 °C

GCGGTGCGAAAGCTGCGC (((..((....))..)))
folding enthalpy [1]: -32.1 kcal/mol | Tm [2]: 64.2 °C

GGTCCGGGAAACCAGACC ((((.((....)).))))
folding enthalpy [1]: -28.6 kcal/mol | Tm [2]: 46.4 °C

GCTCGGCGAAAGCCAAGC (((.(((....))).)))
folding enthalpy [1]: -35.8 kcal/mol | Tm [2]: 52.4 °C

GCGCAATCGAAAGATCGC (((..(((....))))))
folding enthalpy [1]: -24.1 kcal/mol | Tm [2]: 45.5 °C

GAGATTGGAAACGATCTC (((((.(....).)))))
folding enthalpy [1]: -36.1 kcal/mol | Tm [2]: 44.2 °C

GTTTGCGGAAACGCAAGC (.(((((....))))).)
folding enthalpy [1]: -23.4 kcal/mol | Tm [2]: 54.6 °C

GGGGCCGGAAACGACCCC ((((.((....)).))))
folding enthalpy [1]: -44.1 kcal/mol | Tm [2]: 59.2 °C

GAATCAGAAATGATTC ((((((....))))))
folding enthalpy [1]: -32.9 kcal/mol | Tm [2]: 45.6 °C

GGTGTGGGAAACCGTACC (((..((....))..)))
folding enthalpy [1]: -24.1 kcal/mol | Tm [2]: 36.8 °C

GACTACGAAAGTACGTC ((((((....))).)))
folding enthalpy [1]: -25.7 kcal/mol | Tm [2]: 43.3 °C

GATCTGCCGTCAGATC ((((((....))))))
folding enthalpy [1]: -37.8 kcal/mol | Tm [2]: 50.2 °C

GGGTTCGAAAGAAGCCC ((((((....))).)))
folding enthalpy [1]: -24.1 kcal/mol | Tm [2]: 55.7 °C

ACTATGAAAATAGT (((((....)))))
folding enthalpy [1]: -11.8 kcal/mol | Tm [2]: 32.2 °C

GATCGGGGACCGATC ((((((...))))))
folding enthalpy [1]: -37.2 kcal/mol | Tm [2]: 66.8 °C

GAGGGCGAAAGCCACTC ((((((....))).)))
folding enthalpy [1]: -13.7 kcal/mol | Tm [2]: 53.4 °C

GATCTGATGGCAGATC ((((((....))))))
folding enthalpy [1]: -36.5 kcal/mol | Tm [2]: 47.7 °C

GCTATTGGAAACAGTAGC ((((.((....)).))))
folding enthalpy [1]: -30 kcal/mol | Tm [2]: 42.9 °C

GTGGCACGAAAGTGTCAC (((.(((....))).)))
folding enthalpy [1]: -42 kcal/mol | Tm [2]: 67.2 °C

GCCGCCGGAAACGGCGAC (.(((((....))))).)
folding enthalpy [1]: -10.6 kcal/mol | Tm [2]: 60.9 °C

GTGGTGGGAAACCACTGC (..((((....))))..)
folding enthalpy [1]: -24.2 kcal/mol | Tm [2]: 55.1 °C

GTGGAATCGAAAGATCAC (((..(((....))))))
folding enthalpy [1]: -19.2 kcal/mol | Tm [2]: 33.9 °C

GATCATTTCTATGATC ((((((....))))))
folding enthalpy [1]: -41.4 kcal/mol | Tm [2]: 48.6 °C

GCAGTGCGAAAGCTGTGC (((..((....))..)))
folding enthalpy [1]: -19.4 kcal/mol | Tm [2]: 50.2 °C

GATCCCGAAAGGGTGATC ((((((....)))..)))
folding enthalpy [1]: -16.1 kcal/mol | Tm [2]: 39.8 °C

GCGGGGGGCCGC ((((....))))
folding enthalpy [1]: -13.5 kcal/mol | Tm [2]: 60.7 °C

GATCGAATTCTCGATC ((((((....))))))
folding enthalpy [1]: -43.3 kcal/mol | Tm [2]: 51.4 °C

GTAGGGGGAAACCCCTGC (.(((((....))))).)
folding enthalpy [1]: -21.9 kcal/mol | Tm [2]: 53.2 °C

GGGTTCGCGAAAGCGCCC (((..(((....))))))
folding enthalpy [1]: -15.3 kcal/mol | Tm [2]: 43.6 °C

GCTAGGGGAAACCCCAGC (((.(((....))).)))
folding enthalpy [1]: -29.8 kcal/mol | Tm [2]: 49.1 °C

GATCCGTCCCCGGATC ((((((....))))))
folding enthalpy [1]: -32.1 kcal/mol | Tm [2]: 56.5 °C

GACCGTGGAAACACAGTC (((.(((....))).)))
folding enthalpy [1]: -23.8 kcal/mol | Tm [2]: 40.5 °C

GCGTTGCCACGC ((((....))))
folding enthalpy [1]: -14.3 kcal/mol | Tm [2]: 53.8 °C

GCTTGCGAAAGCAGGAGC ((((((....)))..)))
folding enthalpy [1]: -14.3 kcal/mol | Tm [2]: 51.4 °C

GTGGCTCGAAAGAGTCAC (((.(((....))).)))
folding enthalpy [1]: -49.6 kcal/mol | Tm [2]: 63.8 °C

GCGATAAGTCGC ((((....))))
folding enthalpy [1]: -18.9 kcal/mol | Tm [2]: 49.8 °C

GTATACGGAAACGCATAC ((((.((....)).))))
folding enthalpy [1]: -28.2 kcal/mol | Tm [2]: 37.3 °C

GATCGATGATCGATC ((((((...))))))
folding enthalpy [1]: -22.2 kcal/mol | Tm [2]: 50.7 °C

GATTGCCGAAAGGCCATC (((.(((....))).)))
folding enthalpy [1]: -16.6 kcal/mol | Tm [2]: 40.9 °C

GTGACGGGAAACTGTCAC (((((.(....).)))))
folding enthalpy [1]: -37.8 kcal/mol | Tm [2]: 54.8 °C

GTTACGTCGAAAGACAAC (((..(((....))))))
folding enthalpy [1]: -10.3 kcal/mol | Tm [2]: 24.5 °C

GTTCTCGGAAACGGGAAC ((((.((....)).))))
folding enthalpy [1]: -41.3 kcal/mol | Tm [2]: 51 °C

GTGATTGGAAACAATTAC ((.((((....)))).))
folding enthalpy [1]: -32.3 kcal/mol | Tm [2]: 37.5 °C

GGTTACGAAAGTACCACC ((((((....)))..)))
folding enthalpy [1]: -14.4 kcal/mol | Tm [2]: 36.6 °C

GATCTTTAGGAAGATC ((((((....))))))
folding enthalpy [1]: -28.5 kcal/mol | Tm [2]: 42.6 °C

GTGTGAGAAATCACAC ((((((....))))))
folding enthalpy [1]: -30.9 kcal/mol | Tm [2]: 55.8 °C

TTGACGAAAGTCAA (((((....)))))
folding enthalpy [1]: -21.4 kcal/mol | Tm [2]: 54.1 °C

GATCTGCACCCAGATC ((((((....))))))
folding enthalpy [1]: -33.4 kcal/mol | Tm [2]: 47.8 °C

GCGAAGCGAAAGCTACGC (((.(((....))).)))
folding enthalpy [1]: -40.4 kcal/mol | Tm [2]: 55 °C

GTAGACTCGAAAGAGTAC (((..(((....))))))
folding enthalpy [1]: -13.9 kcal/mol | Tm [2]: 31.2 °C

GATCACCGACGTGATC ((((((....))))))
folding enthalpy [1]: -32.5 kcal/mol | Tm [2]: 54.5 °C

GCCGCGACGAAAGTCGGC (((..(((....))))))
folding enthalpy [1]: -9.47 kcal/mol | Tm [2]: 62.4 °C

GTGGTAACGAAAGTTCAC (((..(((....))))))
folding enthalpy [1]: -10.7 kcal/mol | Tm [2]: 35.7 °C

GATCTTGTTCAAGATC ((((((....))))))
folding enthalpy [1]: -43.4 kcal/mol | Tm [2]: 49.1 °C

GCAATGGCGAAAGCCTGC (((..(((....))))))
folding enthalpy [1]: -14.1 kcal/mol | Tm [2]: 50.5 °C

GTTACGGAAACGTAAC ((((((....))))))
folding enthalpy [1]: -38.1 kcal/mol | Tm [2]: 56.8 °C

GTCTAACGAAAGTTCGAC (((.(((....))).)))
folding enthalpy [1]: -28.3 kcal/mol | Tm [2]: 43.2 °C

GTAGGCGAAAGCCCGTAC ((((((....)))..)))
folding enthalpy [1]: -8.97 kcal/mol | Tm [2]: 31.1 °C

GCGAGAACTCGC ((((....))))
folding enthalpy [1]: -27.4 kcal/mol | Tm [2]: 54.9 °C

GCAACACGAAAGTGCTGC (((.(((....))).)))
folding enthalpy [1]: -48.4 kcal/mol | Tm [2]: 54.8 °C

GATCCCTAAGGGATC ((((((...))))))
folding enthalpy [1]: -38.4 kcal/mol | Tm [2]: 60.2 °C

GTGCCCGAAAGGGAACAC ((((((....)))..)))
folding enthalpy [1]: -15.2 kcal/mol | Tm [2]: 52.5 °C

GGTCTGTCGAAAGACACC (((..(((....))))))
folding enthalpy [1]: -11.4 kcal/mol | Tm [2]: 30.5 °C

GATCGATGTGTCGATC ((((((....))))))
folding enthalpy [1]: -40.2 kcal/mol | Tm [2]: 57.9 °C
